Reference: ChEMBL document CHEMBL1124612, “Synthesis and structure-activity relationships of a series of anxioselective pyrazolopyridine ester and amide anxiolytic agents” (J Med Chem, 1989)

Columns and labels:
[1] = molecular target: GABA-A receptor; anion channel; test: Inhibition of [3H]flunitrazepam binding to GABA-A benzodiazepine receptor of rat cerebral cortex; assay type: tissue-based
Rattus norvegicus = test: Minimum effective dose (po) tested for its anxiolytic activity in rat using the shock-induced suppression of drinking (SSD) test.; assay type: functional; conditions: read-out: MED
Method in brief: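 Rats (n = 8 per dose) were dosed orally at one or more levels and then run in the shock-induced suppression of drinking conflict test. MED is the dose producing a significant rise (p < 0.05, Student's t test) in mean shocks accepted relative to vehicle-treated controls.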

SMILES	IC50 [1] [nM]	minimal effective dose (Rattus norvegicus) [mg/kg]
C=CCOC(=O)c1c(C)nc2c(cnn2CCC2CC2)c1N	16	25
CCCCCn1ncc2c(N)c(C(=O)NC3CC3)cnc21	312	12.5
CCCCCn1ncc2c(N)c(C(=O)OCC3CC3)c(C)nc21	131	12.5
C=CCNC(=O)c1c[n+]([O-])c2c(cnn2CCCCC)c1N	53	12.5
CC#CCCn1ncc2c(N)c(C(=O)NCCC)cnc21	500	6.3
C#CCCCCn1ncc2c(N)c(C(=O)OCC=C)c(C)nc21	8.6	25
C#CCCn1ncc2c(N)c(C(=O)OCC=C)c(C)nc21	160	50
CCOC(=O)c1c(C)nc2c(cnn2CCC(C)C)c1N	39	100
C#CCCCn1ncc2c(N)c(C(=O)OCC=C)c(C)nc21	5.5	12.5
CCCCCn1ncc2c(N)c(C(=O)NCCC)cnc21	89	25
C#CCCCn1ncc2c(N)c(C(=O)OCC3CC3)c(C)nc21	22	12.5
C=CCOC(=O)c1c(C)nc2c(cnn2CC=C)c1N	112	25
CCCCCn1ncc2c(N)c(C(=O)NOCC)cnc21	531	12.5
C#CCCCn1ncc2c(N)c(C(=O)OCC)c(C)nc21	31	25
CCCCCn1ncc2c(N)c(C(=O)NCC3CC3)cnc21	35	6.3
CC#CCCn1ncc2c(N)c(C(=O)OCC3CC3)c(C)nc21	315	12.5
CC#CCCn1ncc2c(N)c(C(=O)OCC)c(C)nc21	590	25
CC#CCCn1ncc2c(N)c(C(=O)NCC3CC3)cnc21	271	3.1
CCCCCn1ncc2c(N)c(C(=O)NCC)cnc21	109	12.5

SMILES	IC50 [1] [nM]	minimal effective dose (Rattus norvegicus) [mg/kg]
CCCCn1ncc2c(N)c(C(=O)OCC)c(C)nc21	50	40
CCCCCn1ncc2c(N)c(C(=O)NCCCC)cnc21	80	50
C=CCNC(=O)c1cnc2c(cnn2CCCCC)c1N	28	12.5
C=CCOC(=O)c1c(C)nc2c(cnn2CCC#CC)c1N	79	25
CC#CCNC(=O)c1cnc2c(cnn2CCCCC)c1N	84	6.3
C=CCOC(=O)c1c(C)nc2c(cnn2CCCCC)c1N	21	25
C#CCNC(=O)c1cnc2c(cnn2CCCCC)c1N	60	6.3
CCCCCn1ncc2c(N)c(C(=O)NCc3ccccc3)cnc21	36	25
C#CCOC(=O)c1c(C)nc2c(cnn2CCCCC)c1N	89	25
CCCCNc1c(C(=O)OCC)c(C)nc2c1cnn2CC [TRACAZOLATE]	–	40
CCCCCn1ncc2c(N)c(C(=O)NC)cnc21	354	12.5
CCCCCn1ncc2c(N)c(C(N)=O)cnc21	2450	12.5
C=CCCCn1ncc2c(N)c(C(=O)OCC=C)c(C)nc21	9.7	25
C=CCOC(=O)c1c(C)nc2c(cnn2CCCC)c1N	21	25
CCCCCn1ncc2c(N)c(C(=O)N3CCC3)cnc21	137	50
CCCCCn1ncc2c(N)c(C(=O)OCC)c(C)nc21	58	50
CNC1=Nc2ccc(Cl)cc2C(c2ccccc2)=[N+]([O-])C1 [CHLORDIAZEPOXIDE]	330	10
C=CCCn1ncc2c(N)c(C(=O)OCC=C)c(C)nc21	54	25
